Reference: the array DNA melting data of Ke et al. (doi:10.1101/2024.01.08.574731)

What was measured:
[1] = folding enthalpy; higher = less favourable; fluorescence melt of hairpins on a sequencing array, two-state fit; conditions: sodium 0.088 M
Summary of the method: (§1)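 With Cy3 and quencher oligos annealed, library hairpins on a sequenced MiSeq flow cell were imaged for Cy3 fluorescence in 50 mM Na-HEPES pH 8.0, 25 mM NaCl, in 2.5 °C steps up to 60 °C. Melting temperature and folding enthalpy were derived from bootstrapped two-state fits of signals normalised to pre-quench Cy3 and to control constructs. Four replicates were combined by inverse variance, with fitted temperatures raised by 9.35 °C to match UV melts.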

[2] = melting temperature; fluorescence melt of hairpins on a sequencing array, two-state fit, raised by 9.35 °C to match UV melts; conditions: sodium 0.088 M
Summary of the method: as §1

Row | Sequence | folding enthalpy [1] [kcal/mol] | Tm [2] [°C]
1 | GAAAGCGAAAGCTCTTC ((((((....))).))) | -17.9 | 44.3
2 | CGCCGACGGAAACGTGCG (((..(((....)))))) | -27.6 | 45.5
3 | GATCACCTCGTGATC ((((((...)))))) | -38.2 | 59.3
4 | GAGCTACCGAAAGGTCTC (((..(((....)))))) | -13.5 | 27.6
5 | GTCCTCGGAAACGAAGAC (((.(((....))).))) | -26 | 38
6 | GGCAATGGAAACACTGCC ((((.((....)).)))) | -33.2 | 44
7 | GCGGGTGCCCGC ((((....)))) | -30.3 | 57.4
8 | GTTGCCGCGAAAGCGAAC (((..(((....)))))) | -12.6 | 35.6
9 | GGTTCAGGAAACTGAGCC ((.((((....)))).)) | -30.2 | 50
10 | GTAGACGAAAGTCCATAC ((((((....)))..))) | -10.2 | 26
11 | GACGCCGAAAGGCATGTC ((((((....)))..))) | -15.2 | 43.3
12 | GCAGGGCGAAAGCAGTGC (((..((....))..))) | -18.3 | 56.7
13 | GTGTCCGAAAGGAAGCAC ((((((....)))..))) | -19.2 | 38.6
14 | GTTAAAGAAATTTAAC ((((((....)))))) | -14.3 | 29.6
15 | GGTAGGGAAACCTACC ((((((....)))))) | -38.5 | 54.6
16 | GTACTCGAAAGAGGCTAC ((((((....)))..))) | -14.3 | 37.4
17 | GGTATAGGAAACTATGCC ((.((((....)))).)) | -33.1 | 43.2
18 | GACAACGAAAGTTGTC ((((((....)))))) | -24.8 | 67.9
19 | GATGAGGAAACTCATC ((((((....)))))) | -35 | 52.8
20 | CGAAGCGGAAACGCCTCG (((.(((....))).))) | -23.8 | 47.3
21 | GATCCGGTTCCGGATC ((((((....)))))) | -43 | 62.7
22 | GGGTTTGGAAACAGATCC ((.(.((....)).).)) | -13 | 29.9
23 | GACAACGAAAGTTTGGTC ((((((....)))..))) | -16.4 | 32.9
24 | GATCCCCGAAAGGGCATC (((.(((....))).))) | -14.3 | 34.3

Row | Sequence | folding enthalpy [1] [kcal/mol] | Tm [2] [°C]
25 | GATCAATAGCTTGATC ((((((....)))))) | -29.6 | 40.5
26 | GCCTCGCGAAAGCTGGGC (((..((....))..))) | -22.2 | 55.4
27 | GAACTAGGAAACTGGTTC ((((.((....)).)))) | -29 | 43
28 | GATCCGGAGCGGATC ((((((...)))))) | -33.3 | 56.1
29 | GATCACGACGTGATC ((((((...)))))) | -30.6 | 64.6
30 | GCTTGTCCGAAAGGAAGC (((..(((....)))))) | -17.7 | 36.1
31 | GTAGACGGAAACGTTTAC (((.(((....))).))) | -33.2 | 41.5
32 | GACGTTGAAAAACGTC ((((((....)))))) | -33.9 | 60.1
33 | GATCAGAAATGATC (((((....))))) | -22.5 | 41.1
34 | GTCTCCCCGAAAGGGGAC (((..(((....)))))) | -7.01 | 37.8
35 | GTGTTAGGAAACTAACGC (.(((((....))))).) | -21.8 | 47.4
36 | GCTGTATCGAAAGATAGC (((..(((....)))))) | -18.4 | 33.7
37 | GCAAACGAAAGTTCATGC ((((((....)))..))) | -11.2 | 26
38 | GGTCTCGAAAGAGCACC ((((((....))).))) | -22.8 | 46.5
39 | GATCAGTTTCTGATC ((((((...)))))) | -43.7 | 50.8
40 | GATCAGAGTACTGATC ((((((....)))))) | -37.4 | 49
41 | GGGTACGAAAGTATCCC ((((((....))).))) | -37.3 | 51.8
42 | GTGAGCGAAAGCTCTCAC ((((((....)))..))) | -10 | 40.6
43 | GTTTTTCGAAAGAACAAC (((.(((....))).))) | -17.8 | 34.3
44 | GATCGACGCCTCGATC ((((((....)))))) | -43.6 | 51.6
45 | CGACTCGGAAACGACTCG (((.(((....))).))) | -30.6 | 34.2
46 | GCTGCCGAAAGGCAAAGC ((((((....)))..))) | -14.8 | 57.1
47 | GCAATGCGAAAGCAAAGC ((..(((....)))..)) | -14.6 | 38
48 | GGAGACGGAAACGTCTTC (.(((((....))))).) | -17.4 | 50.7

Row | Sequence | folding enthalpy [1] [kcal/mol] | Tm [2] [°C]
49 | GATTCCCGAAAGGGCATC (((.(((....))).))) | -20.8 | 41.5
50 | GAACCCCGAAAGGGCTTC (((.(((....))).))) | -15.3 | 34.3
51 | GGTTATGGAAACATAATC (.(((((....))))).) | -31.2 | 36
52 | GGACCTGAAAAGGTCC ((((((....)))))) | -34.4 | 68.2
53 | GTAGTCCGAAAGGAGTAC (((.(((....))).))) | -43.5 | 54.1
54 | GCGCTGCGAAAGCCACGC (((..((....))..))) | -19.7 | 52.7
55 | GCACACGAAAGTGTATGC ((((((....)))..))) | -15.1 | 45.8
56 | GATCGTGCTGACGATC ((((((....)))))) | -36.4 | 55.8
57 | GCGAGGTTCGC ((((...)))) | -16.3 | 48.7
58 | GGGATATCGAAAGATCCC (((..(((....)))))) | -27.9 | 43.4
59 | GGAGAAGGAAACTTCTCC (((((((....))))))) | -43.1 | 57.7
60 | GCTAGCGAAAGCTCAAGC ((((((....)))..))) | -14 | 38
61 | GGCAAACGAAAGTTAGCC (((.(((....))).))) | -25.1 | 54.9
62 | GTTATCGGAAACGACAAC (((.(((....))).))) | -19.8 | 36.4
63 | GTCGGACGAAAGTCGAC (((.(((....)))))) | -28 | 56.9
64 | GATCTAACAATAGATC ((((((....)))))) | -17.6 | 33.9
65 | GGCGGTACGAAAGTAGCC (((..(((....)))))) | -18.8 | 50.7
66 | CGACCGGAAACGGGCTCG ((((((....)))..))) | -12.1 | 35.8
67 | GGCTAATCGAAAGATGCC (((..(((....)))))) | -27.2 | 45.2
68 | GATCGCATCGGCGATC ((((((....)))))) | -33.6 | 68.8
69 | GACTAACGAAAGTTCGTC (((.(((....))).))) | -30.5 | 42.5
70 | GAATCCGAAAGGACTTC ((((((....))).))) | -19.4 | 35.8
71 | GCCCCGCGAAAGCGACGC ((..(((....)))..)) | -10.6 | 31.3
72 | GATCCATTCATGGATC ((((((....)))))) | -43.5 | 59.5

Row | Sequence | folding enthalpy [1] [kcal/mol] | Tm [2] [°C]
73 | GTGTACGAAAGTATTCAC ((((((....)))..))) | -11.8 | 28.7
74 | GAGCCAGGAAACCAGCTC ((((..(....)..)))) | -24.6 | 34.9
75 | GAATCCGGAAACGAATTC ((((.((....)).)))) | -21.1 | 34.1
76 | GCGAGGGCTCGC ((((....)))) | -25.5 | 51
77 | GATCCGTTCCGGATC ((((((...)))))) | -46 | 59.2
78 | GGGTACGAAAGTAAACCC ((((((....)))..))) | -28.4 | 47.3
79 | GAAATGGGAAACCATTCC (.(((((....))))).) | -14.8 | 31
80 | GATAGGGGAAACCCCATC (((.(((....))).))) | -16.9 | 35.6
81 | GATCAACGGATTGATC ((((((....)))))) | -28 | 39.5
82 | GCTCAGCGAAAGCATAGC (((..((....))..))) | -16 | 38.5
83 | CGCTCGGAAACGAAGCG ((((((....))).))) | -29.5 | 53.6
84 | GCACTGTCGAAAGACTGC (((..(((....)))))) | -15.9 | 39.4
85 | GGTCAAGAAATTGACC ((((((....)))))) | -41.4 | 52.7
86 | GCAAGTGGAAACACTCGC ((.((((....)))).)) | -25.4 | 44.3
87 | GTGTTGGGAAACCAACAC (((((((....))))))) | -43.1 | 63.5
88 | GAGGACGAAAGTCGCTC ((((((....))).))) | -17.8 | 46
89 | GTCAACGAAAGTTGGGAC ((((((....)))..))) | -11.5 | 32.7
90 | GGGTGAGGAAACTCACCC (((((((....))))))) | -33.8 | 68.6
91 | GATCCTCTATAGGATC ((((((....)))))) | -40.8 | 51.9
92 | GATCTCGCGGAGATC ((((((...)))))) | -35.4 | 54.9
93 | GCGACATTTCGC ((((....)))) | -22 | 48.8
